Legend:
Format in all cases: functional
Mus musculus [1] = experiment: Percent increase in median life span of BDF1 mice with B-16 melanoma at dose 3.00 mg/kg administered intraperitoneally; settings: BDF1, B16, ip, route intraperitoneal
Outline: (§1)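 BDF1 mice were implanted ip with a homogenate from 0.05 g of B-16 melanoma. Ip dosing ran on days 1-9, starting 24 h after implant, in dose-response studies following NCI protocols. The read-out was percent increase in life span (ILS). T/C ≥125% was taken as significant.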

Mus musculus [2] = species on record: Mus musculus; experiment: Anticancer activity measured as the number of survivors of the total treated mice with P-388 leukemia at 30 days.
Outline: (§2)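 BDF1 or CDF1 mice given 10^6 ascitic P-388 leukemia cells ip, then treated ip on days 1, 5 and 9. Cures are survivors over total treated at 30 days.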

Mus musculus [3] = species on record: Mus musculus; experiment: Number of survivors of the total treated mice with B-16 melanoma, at 60 days.
Outline: (§3)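 BDF1 mice were implanted ip with a homogenate from 0.05 g of B-16 melanoma and dosed ip on days 1-9. Cures are survivors over total at 60 days.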

Mus musculus [4] = experiment: Percent increase in median life span of BDF1 mice with P-388 leukemia at dose 6.25 mg/kg administered intraperitoneally; settings: BDF1, P388, ip, route intraperitoneal
Mus musculus [5] = experiment: Percent increase in median life span of BDF1 mice with P-388 leukemia at dose 225 mg/kg administered intraperitoneally; settings: BDF1, P388, ip, route intraperitoneal
Mus musculus [6] = experiment: Percent increase in median life span of BDF1 mice with P-388 leukemia at dose 3.1 mg/kg administered intraperitoneally; settings: BDF1, P388, ip, route intraperitoneal
Mus musculus [7] = experiment: Percent increase in median life span of BDF1 mice with B-16 melanoma at dose 6.25 mg/kg administered intraperitoneally; settings: BDF1, B16, ip, route intraperitoneal; outline: as §1
Mus musculus [8] = species on record: Mus musculus; experiment: Cures is the number of survivors of the total treated mice (10) with B-16 melanoma, at 60 days; outline: as §3
Mus musculus [9] = experiment: Percent increase in median life span of BDF1 mice with P-388 leukemia at dose 12.5 mg/kg administered intraperitoneally; settings: BDF1, P388, ip, route intraperitoneal
Mus musculus [10] = species on record: Mus musculus; experiment: Cures is the number of survivors of the total treated mice (9) with P-388 leukemia, at 30 days.; outline: as §2
Mus musculus [11] = experiment: Percent increase in median life span of BDF1 mice with B-16 melanoma at dose 1.5 mg/kg administered intraperitoneally; settings: BDF1, B16, ip, route intraperitoneal; outline: as §1
Mus musculus [12] = species on record: Mus musculus; experiment: Cures is the number of survivors of the total treated mice (10) with B-16 melanoma, at 60 days.; outline: as §3
Mus musculus [13] = experiment: Percent increase in median life span of BDF1 mice with P-388 leukemia at dose 25 mg/kg administered intraperitoneally; 1, 5, 9 days of ip treatment relative to tumor inoculation; settings: BDF1, P388, ip, 216 h, route intraperitoneal
Outline: (§4)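 BDF1 or CDF1 mice given 10^6 ascitic leukemia cells ip, then dosed ip on days 1, 5 and 9. Read-out is percent increase in life span versus untreated controls. Cures were scored as survivors/total at 30 days; when cures reached 50% or more, the run was extended until a specific ILS could be calculated. T/C ≥125% counted as significant.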

Mus musculus [14] = experiment: Percent tumor inhibition at non-lethal dose was determined in BDF1 mice with madison lung 109 leukemia; 1, 5, 9 days of sc treatment relative to tumor inoculation
Mus musculus [15] = experiment: Percent increase in median life span of BDF1 mice with B-16 melanoma at dose 12 mg/kg administered intraperitoneally; Range 144-145%, 1-9 days of ip treatment relative to tumor inoculation; settings: BDF1, B16, ip, route intraperitoneal; outline: as §1
Mus musculus [16] = experiment: Cures is the number of survivors of the total treated mice (6) with advanced L-1210 leukemia, at 30 days; treatment day +2 iv
Outline: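 Advanced L-1210 leukemia, treated iv once on day +2 relative to tumor inoculation.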

Mus musculus [17] = species on record: Mus musculus; experiment: Cures is the number of survivors of the total treated mice (6) with P-388 leukemia, at 30 days.; outline: as §2
Mus musculus [18] = species on record: Mus musculus; experiment: Cures is the number of survivors of the total treated mice (24) with P-388 leukemia, at 30 days.; outline: as §2
Mus musculus [19] = species on record: Mus musculus; experiment: Cures is the number of survivors of the total treated mice (10) with advanced B-16 melanoma, at 30 days.
Mus musculus [20] = experiment: Percent increase in median life span of BDF1 mice with advanced B-16 melanoma at dose 25 mg/kg administered intraperitoneally; 5, 9, 13 days of ip treatment relative to tumor inoculation; settings: B16, ip, 312 h, route intraperitoneal
Mus musculus [21] = experiment: Percent increase in median life span of BDF1 mice with L-1210 leukemia at dose 25 mg/kg administered intraperitoneally; 1, 5, 9 days of ip treatment relative to tumor inoculation; settings: BDF1, L1210, ip, 216 h, route intraperitoneal; outline: as §4
Mus musculus [22] = experiment: Percent increase in median life span of BDF1 mice with Colon 26 at dose 12.5 mg/kg administered intraperitoneally; 1, 5, 9 days of ip treatment relative to tumor inoculation; settings: BDF1, Colon 26, ip, 216 h, route intraperitoneal
Mus musculus [23] = species on record: Mus musculus; experiment: Cures is the number of survivors of the total treated mice (20) with B-16 melanoma, at 60 days.; outline: as §3
Mus musculus [24] = species on record: Mus musculus; experiment: Cures is the number of survivors of the total treated mice (5) with L-1210 leukemia, at 30 days.
Mus musculus [25] = experiment: Percent increase in median life span of BDF1 mice with madison lung 109 leukemia administered intraperitoneally
Mus musculus [26] = experiment: Percent increase in median life span of BDF1 mice with advanced L-1210 leukemia at dose 50 mg/kg administered intraperitoneally; treatment day +2 iv; settings: L1210
Mus musculus [27] = species on record: Mus musculus; experiment: Cures is the number of survivors of the total treated mice (26) with Colon 26, at 60 days.
Mus musculus [28] = experiment: Percent increase in median life span of BDF1 mice with advanced P-388 leukemia at dose 25 mg/kg administered intraperitoneally; 4, 8, 12 days of ip treatment relative to tumor inoculation; settings: P388, ip, 288 h, route intraperitoneal
Mus musculus [29] = experiment: Percent increase in median life span of BDF1 mice with L-1210 leukemia at dose 6.2 mg/kg administered intraperitoneally; 1, 5, 9 days of ip treatment relative to tumor inoculation; settings: BDF1, L1210, ip, 216 h, route intraperitoneal; outline: as §4
Mus musculus [30] = species on record: Mus musculus; experiment: Cures is the number of survivors of the total treated mice (6) with L-1210 leukemia, at 30 days.
Mus musculus [31] = experiment: Percent increase in median life span of BDF1 mice with Colon 26 at dose 6.2 mg/kg administered intraperitoneally; 1, 5, 9 days of ip treatment relative to tumor inoculation; settings: BDF1, Colon 26, ip, 216 h, route intraperitoneal
Mus musculus [32] = experiment: Percent increase in median life span of BDF1 mice with advanced B-16 melanoma at dose 6.2 mg/kg administered intraperitoneally; 5, 9, 13 days of ip treatment relative to tumor inoculation; settings: B16, ip, 312 h, route intraperitoneal
Mus musculus [33] = experiment: Percent increase in median life span of BDF1 mice with P-388 leukemia at dose 6.25 mg/kg administered intraperitoneally; 1, 5, 9 days of ip treatment relative to tumor inoculation; settings: BDF1, P388, ip, 216 h, route intraperitoneal; outline: as §4
Mus musculus [34] = species on record: Mus musculus; experiment: Cures is the number of survivors of the total treated mice (18) with P-388 leukemia, at 30 days.; outline: as §2
Mus musculus [35] = experiment: Percent increase in median life span of BDF1 mice with B-16 melanoma at dose 3 mg/kg administered intraperitoneally; range 116-129%, 1-9 days of ip treatment relative to tumor inoculation; settings: BDF1, B16, ip, route intraperitoneal; outline: as §1
Mus musculus [36] = species on record: Mus musculus; experiment: Cures is the number of survivors of the total treated mice (10) with Colon 26, at 60 days.
Mus musculus [37] = experiment: Percent increase in median life span of BDF1 mice with B-16 melanoma at dose 6.25 mg/kg administered intraperitoneally; 1-9 days of ip treatment relative to tumor inoculation; settings: BDF1, B16, ip, route intraperitoneal; outline: as §1
Mus musculus [38] = experiment: Percent increase in median life span of BDF1 mice with advanced B-16 melanoma at dose 12.5 mg/kg administered intraperitoneally; 5, 9, 13 days of ip treatment relative to tumor inoculation; settings: BDF1, B16, ip, 312 h, route intraperitoneal
Mus musculus [39] = species on record: Mus musculus; experiment: Cures is the number of survivors of the total treated mice (12) with P-388 leukemia, at 30 days.; outline: as §2
Mus musculus [40] = experiment: Percent increase in median life span of BDF1 mice with L-1210 leukemia at dose 3.1 mg/kg administered intraperitoneally; 1, 5, 9 days of ip treatment relative to tumor inoculation; settings: BDF1, L1210, ip, 216 h, route intraperitoneal; outline: as §4
Mus musculus [41] = experiment: Percent increase in median life span of BDF1 mice with P-388 leukemia at dose 12.5 mg/kg administered intraperitoneally; range 90-100%; range 90-100%, 1, 5, 9 days of ip treatment relative to tumor inoculation; settings: BDF1, P388, ip, 216 h, route intraperitoneal; outline: as §4

Br.Br.CN(C)CC/N=C(\S)N/N=C/c1c2ccccc2c(/C=N/N/C(S)=N/CCN(C)C)c2ccccc12
ILS at 3 mg/kg (Mus musculus [1]): 47% | Cures (Mus musculus [2]): 0 | Cures (Mus musculus [3]): 0 | ILS at 6.25 mg/kg (Mus musculus [4]): 106%

C(=N\NC1=NCCN1)/C1c2ccccc2C(/C=N/NC2=NCCN2)c2cc3ccccc3cc21 (centres undefined)
ILS at 225 mg/kg (Mus musculus [5]): 105%

CCc1ccc2c(/C=N/NC3=NCCN3)c3ccccc3c(/C=N/NC3=NCCN3)c2c1.Cl.Cl
ILS at 3.1 mg/kg (Mus musculus [6]): 64% | Cures (Mus musculus [2]): 0 | ILS at 6.25 mg/kg (Mus musculus [7]): 97% | Cures (Mus musculus [8]): 1

C(=N\NC1=NCC2(CC2)CN1)/c1c2ccccc2c(/C=N/NC2=NCC3(CC3)CN2)c2ccccc12.Cl.Cl
ILS at 12.5 mg/kg (Mus musculus [9]): 100% | Cures (Mus musculus [10]): 1 | ILS at 1.5 mg/kg (Mus musculus [11]): 127% | Cures (Mus musculus [12]): 4

C/N=C(\N)N/N=C/c1c2ccccc2c(/C=N/N/C(N)=N/C)c2ccccc12
ILS at 25 mg/kg (Mus musculus [13]): 157% | Inhibition (Mus musculus [14]): 89% | ILS at 12 mg/kg (Mus musculus [15]): 145% | Cures (Mus musculus [16]): 0 | Cures (Mus musculus [17]): 1 | Cures (Mus musculus [18]): 6 | Cures (Mus musculus [19]): 5 | ILS at 25 mg/kg (Mus musculus [20]): 62% | ILS at 25 mg/kg (Mus musculus [21]): 62% | ILS at 12.5 mg/kg (Mus musculus [22]): 129% | Cures (Mus musculus [23]): 8 | Cures (Mus musculus [24]): 0 | ILS (Mus musculus [25]): 53% | ILS at 50 mg/kg (Mus musculus [26]): 50% | Cures (Mus musculus [27]): 2 | ILS at 25 mg/kg (Mus musculus [28]): 108%

CN(C)C(=N)N/N=C/c1c2ccccc2c(/C=N/N=C(\N)N(C)C)c2ccccc12
ILS at 6.2 mg/kg (Mus musculus [29]): 100% | Cures (Mus musculus [30]): 0 | Cures (Mus musculus [19]): 2 | ILS at 6.2 mg/kg (Mus musculus [31]): 167% | ILS at 6.2 mg/kg (Mus musculus [32]): 41% | Cures (Mus musculus [23]): 2 | ILS at 6.25 mg/kg (Mus musculus [33]): 103% | Cures (Mus musculus [34]): 3 | ILS at 3 mg/kg (Mus musculus [35]): 125% | Cures (Mus musculus [36]): 1

Cl.Cl.Clc1ccc2c(/C=N/NC3=NCCN3)c3ccccc3c(/C=N/NC3=NCCN3)c2c1
Cures (Mus musculus [30]): 0 | ILS at 6.25 mg/kg (Mus musculus [37]): 206% | Cures (Mus musculus [19]): 0 | ILS at 12.5 mg/kg (Mus musculus [38]): 32% | ILS at 6.2 mg/kg (Mus musculus [31]): 100% | Cures (Mus musculus [39]): 2 | Cures (Mus musculus [12]): 4 | ILS at 3.1 mg/kg (Mus musculus [40]): 37% | ILS at 12.5 mg/kg (Mus musculus [41]): 95% | Cures (Mus musculus [36]): 1

Reference: ChEMBL document CHEMBL1122207, “Antitumor agents. 2. Bisguanylhydrazones of anthracene-9,10-dicarboxaldehydes” (1982)
